Laboratory results from paper PMC2889702 (ACS chemical neuroscience, 2010).
Entries after “also recorded” stand apart in the source; their conditions may differ. Each block holds one compound with its values, some of them ahead of it.

Assays:
Format in all cases: cell-based
[1] = biological target: rat mGluR1 (Rattus norvegicus, UniProt P23385)
Summary of the method: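 Rat mGluR1 stably expressed in BHK cells. Test compound run as a full 1:3 serial-dilution concentration–response, top final concentration 30 μM. Cells preincubated ~2.5 min with compound, then given an EC20 glutamate concentration, then EC80 glutamate 2 min later. Antagonism taken as blockade of the EC80 response. Data normalized to percent maximal glutamate response.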

[2] = biological target: T1, human mGluR4 (Homo sapiens, UniProt Q14833); settings: compared to (−)-PHCCC
[3] = biological target: T1, human mGluR4; test: calcium mobilization potency assay; settings: for fold increase in potency against hmGluR4: compared to PHCCC / (−)-PHCCC
[4] = test system: other mGluR subtypes; test: selectivity against all of the mGluR subtypes; settings: 10 μM compound
Summary of the method: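 Rat mGluR2, -3, -7, -8 and human mGluR6 were stably expressed in HEK cells coexpressing GIRK1/2. Rat mGluR5 was in HEK cells and rat mGluR1 in BHK cells. Cells received 10 μM final test compound or vehicle, then a full agonist concentration-response (glutamate; L-AP4 for mGluR7). mGluR1 instead: 1:3 compound series to 30 μM top final, EC20 then EC80 glutamate, blockade of EC80 response. Normalized to % Glu Max, triplicate.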

T1 sequence (Q14833 33-912): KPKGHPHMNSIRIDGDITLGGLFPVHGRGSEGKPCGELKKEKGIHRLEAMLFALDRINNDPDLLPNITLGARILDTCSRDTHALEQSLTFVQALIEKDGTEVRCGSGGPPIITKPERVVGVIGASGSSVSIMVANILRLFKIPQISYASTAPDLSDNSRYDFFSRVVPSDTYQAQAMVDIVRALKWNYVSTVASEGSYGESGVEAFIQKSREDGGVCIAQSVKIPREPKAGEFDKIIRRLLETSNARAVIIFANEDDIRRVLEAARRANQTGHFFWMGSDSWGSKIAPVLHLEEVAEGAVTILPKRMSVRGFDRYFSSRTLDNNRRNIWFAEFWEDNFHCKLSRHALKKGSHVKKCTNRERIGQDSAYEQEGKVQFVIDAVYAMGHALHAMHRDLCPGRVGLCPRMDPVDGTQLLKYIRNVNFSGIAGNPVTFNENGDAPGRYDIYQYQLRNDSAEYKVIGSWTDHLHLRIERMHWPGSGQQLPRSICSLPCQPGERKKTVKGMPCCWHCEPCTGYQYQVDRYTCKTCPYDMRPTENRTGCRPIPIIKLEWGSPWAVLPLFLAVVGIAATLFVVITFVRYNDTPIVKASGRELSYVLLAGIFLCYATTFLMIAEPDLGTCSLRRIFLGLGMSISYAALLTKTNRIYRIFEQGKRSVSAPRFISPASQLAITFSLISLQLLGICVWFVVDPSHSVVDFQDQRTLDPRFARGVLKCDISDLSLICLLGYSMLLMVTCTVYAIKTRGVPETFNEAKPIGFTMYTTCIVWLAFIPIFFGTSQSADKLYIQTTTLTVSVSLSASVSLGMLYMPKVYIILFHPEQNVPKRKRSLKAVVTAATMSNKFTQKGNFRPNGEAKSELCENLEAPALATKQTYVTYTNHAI
rat mGluR1, sequence (P23385 19-1199): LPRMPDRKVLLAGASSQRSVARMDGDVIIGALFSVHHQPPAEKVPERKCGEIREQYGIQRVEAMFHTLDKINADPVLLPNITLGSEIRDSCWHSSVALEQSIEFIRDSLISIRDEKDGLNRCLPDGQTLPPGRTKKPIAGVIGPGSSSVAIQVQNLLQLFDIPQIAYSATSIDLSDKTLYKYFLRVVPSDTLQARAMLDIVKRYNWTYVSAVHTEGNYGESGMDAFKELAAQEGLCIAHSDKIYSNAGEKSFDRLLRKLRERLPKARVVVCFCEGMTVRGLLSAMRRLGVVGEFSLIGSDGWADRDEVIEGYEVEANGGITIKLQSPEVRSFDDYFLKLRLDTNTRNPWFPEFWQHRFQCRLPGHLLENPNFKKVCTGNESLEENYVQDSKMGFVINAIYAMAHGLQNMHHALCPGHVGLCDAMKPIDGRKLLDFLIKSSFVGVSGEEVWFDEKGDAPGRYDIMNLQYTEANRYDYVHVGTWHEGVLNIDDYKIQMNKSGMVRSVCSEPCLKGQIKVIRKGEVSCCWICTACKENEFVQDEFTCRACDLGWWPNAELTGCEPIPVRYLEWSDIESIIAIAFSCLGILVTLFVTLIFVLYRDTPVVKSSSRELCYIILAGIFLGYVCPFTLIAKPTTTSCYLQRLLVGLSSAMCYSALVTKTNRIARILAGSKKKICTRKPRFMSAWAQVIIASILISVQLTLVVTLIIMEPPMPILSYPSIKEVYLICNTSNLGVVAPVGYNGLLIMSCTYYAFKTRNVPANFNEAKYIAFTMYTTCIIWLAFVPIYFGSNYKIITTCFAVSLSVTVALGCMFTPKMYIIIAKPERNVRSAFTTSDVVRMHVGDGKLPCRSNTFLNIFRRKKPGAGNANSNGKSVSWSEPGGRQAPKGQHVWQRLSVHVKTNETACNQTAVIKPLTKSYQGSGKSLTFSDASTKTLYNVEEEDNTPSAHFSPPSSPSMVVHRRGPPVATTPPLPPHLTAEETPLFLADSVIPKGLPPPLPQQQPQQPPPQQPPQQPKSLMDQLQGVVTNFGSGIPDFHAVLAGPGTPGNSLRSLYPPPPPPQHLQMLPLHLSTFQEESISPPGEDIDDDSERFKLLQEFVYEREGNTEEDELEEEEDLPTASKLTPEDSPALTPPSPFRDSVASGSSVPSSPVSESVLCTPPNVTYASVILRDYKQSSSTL

- % Glu Max (mGluR1) ([1]; rat mGluR1, normalized to percent maximal glutamate response): 23%
- IC50 ([1]; read-out: mGluR1 IC50): 2100 nM
Compound: O=C(Nc1ccccc1)C12CC1/C(=N\O)c1ccccc1O2 (racemic) [(±)-PHCCC, PHCCC]

- fold enhancement in efficacy [2]: 2 fold
- agonist activity of compound added alone at higher concentrations ([3]; >30 μM compound alone, data not shown): some intrinsic agonist activity
- fold increase in potency against hmGluR4 ([3]; listed as 10c): > 4 fold
- fold increase in potency against hmGluR4 ([3]; listed as (-)-10c): 4 fold
Compound: O=C(Nc1ccccn1)C12CC1/C(=N\O)c1ccccc1O2 (single isomer, unassigned; (-)) [(−)-10c]
- agonist activity of compound added alone ([3]; 30 μM compound alone, before glutamate addition, calcium mobilization): do not exhibit agonist activity; also recorded: only act in the presence of glutamate
- activity against the other mGluR subtypes tested [4]: devoid of activity

- mGluR1 activity ([1]; result in words, NAM=negative allosteric modulator): devoid of any mGluR1 activity
- EC50 [3]: 870 nM
Compound: O=C(Nc1ccccn1)C12CC1/C(=N\O)c1ccccc1O2 (stereo not shown) [Compound 5i, (E)-7-(Hydroxyimino)-N-(pyridin-2-yl)-1,1a,7,7a-tetrahydrocyclopropa[b]chromene-1a-carboxamide]
